Eight compounds from ChEMBL document CHEMBL1125686, “(Benzoylphenyl)piperidines: a new class of immunomodulators” (1991) can be followed below.

Assay [1] relates to Mus musculus. Description: […] induction of Thyl+ antigen expression on murine bone marrow cells (Fraction B).(Treated). The class given is functional. In short, it runs like this: (§1)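 Bone marrow from female C57 BL/6 mice, 5–8 weeks old, separated on a discontinuous BSA gradient. Fraction A (lowest density) and fraction B (next lowest) resuspended at 10⁶ cells/mL in HBSS with 5% BSA. Cells incubated 24 h with one compound concentration, then stained directly with FITC anti-Thy1 and counted by epifluorescence microscopy. % Thy1⁺ cells recorded for treated and control cultures.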

The subject of assay [2] is Mus musculus. The assay can be described thus: […] induction of Thyl+ antigen expression on murine bone marrow cells (Fraction B).(Control group). The class given is functional. In short, it runs like this: as §1
Assay [3] deals with Mus musculus. The assay can be described thus: […] induction of Thyl+ antigen expression on murine bone marrow cells (Fraction A).(Treated). The class given is functional. The essentials: as §1
The subject of assay [4] is Mus musculus. Description: […] induction of Thyl+ antigen expression on murine bone marrow cells (Fraction A).(Control group). The class given is functional. The essentials:
as §1

Assay [5] is filed under the species Mus musculus. The assay can be described thus: Maximal proliferation induced in the presence of the mitogen-PHA ( stimulated blastogenesis) in Mice cells at a dose of 10 ug/mL.
Assay [6] has as its system Mus musculus. The assay can be described thus: Proliferation induced by the mitogen alone-Concanavalin A (control blastogenesis), in mice cells dosed at 5 ug/mL. It counts as functional. On the set-up: unit not given here. In short, it runs like this: (§2)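 Splenocytes from female DBA/2 mice, 6–9 weeks old; red cells lysed with cold 0.17 M NH₄Cl. Cells plated at 5 × 10⁶ cells/mL in RPMI 1640 with 5% FCS, with compound (5–80 μg/mL range) and Con A, PWM or PHA at a batch-optimized concentration. Cultured 72 h at 37 °C, 5% CO₂, with [³H]thymidine for the final 24 h, read by scintillation. Triplicate wells; mean ± SD of three cultures.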

Assay [7] relates to Mus musculus. The assay can be described thus: Percent of restoration in nude mice (in vivo). It counts as functional. The essentials: (§3)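 Female nu/nu mice, 6–9 weeks old, dosed by gastric tube in 0.2 mL 2% arabic gum with 0.1% Tween-80; controls received vehicle only. Spleens taken 24 h later and splenocytes prepared. Thy1⁺ cells counted by direct FITC anti-Thy1 staining under epifluorescence. Five animals per group, mean ± SD.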

Assay [8] has as its system Mus musculus. Description: […] induction of Thyl+ antigen expression on murine bone marrow cells at the concentration of 3 uM(Fraction B).(Control group). It counts as functional. In short, it runs like this:
as §1

The test system of assay [9] is Mus musculus. The assay can be described thus: Percent of Thyl+ positive cells / spleen x 10 e6 in nude mice (in vivo). The class given is functional. The essentials: as §3
Assay [10] relates to Mus musculus. Description: […] induction of Thyl+ antigen expression on murine bone marrow cells at the concentration of 3 uM(Fraction B).(treated). The class given is functional. The essentials:
as §1

For assay [11], the system named is Mus musculus. The assay can be described thus: […] induction of Thyl+ antigen expression on murine bone marrow cells at the concentration of 3 uM(Fraction A).(Control group). The class given is functional. In short, it runs like this:
as §1

The subject of assay [12] is Mus musculus. The assay can be described thus: Percent of restoration of T- cell markers in nude mice (in vivo). The class given is functional. In short, it runs like this: as §3
The species entered for assay [13] is Mus musculus. The assay can be described thus: Proliferation induced by the mitogen alone-PHA (control blastogenesis), in Mice cells at a dose of 5 ug/mL. The class given is functional. Further details: unit not given here. The essentials: as §2
The species named for assay [14] is Mus musculus. Description: Proliferation induced by the mitogen alone-PWM (control blastogenesis), in Mice cells at a dose of 10 ug/mL. Further details: unit not given here. The class given is functional. The essentials: as §2
Assay [15] relates to Mus musculus. Description: Maximal proliferation induced in the presence of the mitogen-Concanavalin A (stimulated blastogenesis) in mice cells dosed at 5 ug/mL. It counts as functional. On the set-up: unit not given here. The essentials: as §2
In assay [16] the test system is Mus musculus. Description: […] induction of Thyl+ antigen expression on murine bone marrow cells at the concentration of 3 uM(Fraction A).(treated). The class given is functional. In short, it runs like this: as §1
Assay [17] concerns Mus musculus. Description: Percent of Thyl+ positive cells, in nude mice (in vivo). It counts as functional. The essentials:
as §3

For assay [18], the species on record is Mus musculus. The assay can be described thus: Maximal proliferation induced in the presence of the mitogen-PWM ( stimulated blastogenesis) in Mice cells at a dose of 10 ug/mL. It counts as functional. On the set-up: unit not given here. The essentials: as §2
The species entered for assay [19] is Mus musculus. Description: Proliferation induced by the mitogen alone-PWM (control blastogenesis), in Mice cells at a dose of 20 ug/mL. It counts as functional. The essentials: as §2
For assay [20], the species on record is Mus musculus. The assay can be described thus: Maximal proliferation induced by the test compound in the presence of the mitogen-PWM ( stimulated blastogenesis) in Mice cells at a dose of 20 ug/mL. It counts as functional. The essentials: as §2
The species entered for assay [21] is Mus musculus. The assay can be described thus: Maximal proliferation induced in the presence of the mitogen-PWM ( stimulated blastogenesis) in Mice cells at a dose of 80 ug/mL. The class given is functional. On the set-up: unit not given here. The essentials:
as §2

The species named for assay [22] is Mus musculus. Description: Proliferation induced by the mitogen alone-PWM (control blastogenesis), in Mice cells at a dose of 80 ug/mL. The class given is functional. On the set-up: unit not given here. In short, it runs like this:
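Splenocytes from female DBA/2 mice aged 6–9 weeks, red cells lysed with cold 0.17 M NH4Cl, cultured at 5 × 10⁶ cells/mL in RPMI 1640 with 5% FCS. Pokeweed mitogen added at a batch-adjusted optimal level, 72 h at 37 °C, 5% CO2. [³H]thymidine pulse for the final 24 h, then scintillation counting. Triplicates; mean ± SD of three cultures.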

Assay [23] deals with Mus musculus. Description: […] induction of Thyl+ antigen expression on murine bone marrow cells at the concentration of 3.2 uM(Fraction B).(treated). It counts as functional. In short, it runs like this: as §1
The test system of assay [24] is Mus musculus. The assay can be described thus: […] induction of Thyl+ antigen expression on murine bone marrow cells at the concentration of 3.2 uM(Fraction B).(Control group). The class given is functional. The essentials:
as §1

The subject of assay [25] is Mus musculus. The assay can be described thus: […] induction of Thyl+ antigen expression on murine bone marrow cells at the concentration of 3.2 uM(Fraction A).(Control group). The class given is functional. The essentials: as §1
The subject of assay [26] is Mus musculus. Description: […] induction of Thyl+ antigen expression on murine bone marrow cells at the concentration of 3.2 uM(Fraction A).(treated). The class given is functional. In short, it runs like this: as §1
The test system of assay [27] is Mus musculus. The assay can be described thus: […] induction of Thyl+ antigen expression on murine bone marrow cells at the concentration of 2.6 uM(Fraction A).(treated). It counts as functional. The essentials:
as §1

Assay [28] deals with Mus musculus. The assay can be described thus: […] induction of Thyl+ antigen expression on murine bone marrow cells at the concentration of 2.6 uM(Fraction B).(treated). It counts as functional. In short, it runs like this:
as §1

Assay [29] relates to Mus musculus. The assay can be described thus: […] induction of Thyl+ antigen expression on murine bone marrow cells at the concentration of 2.6 uM(Fraction B).(Control group). It counts as functional. In short, it runs like this:
as §1

For assay [30], the system named is Mus musculus. Description: […] induction of Thyl+ antigen expression on murine bone marrow cells at the concentration of 2.6 uM(Fraction A).(Control group). It counts as functional. The essentials:
as §1

On to “H-CSDAAVDVSSEITVKDLKEKKEVVEEAE-OH [THYMOSIN]”, for which the Differentiation came to 9.4% in the assay with Mus musculus [1], 6.3% with Mus musculus [2], 21.9% in the assay with Mus musculus [3] and 10.8% in the assay on Mus musculus [4].
Turning to `Nc1ccc(N2CCC(c3ccccc3)CC2)c(C(=O)c2ccc(Cl)cc2)c1`, the Proliferative response is recorded as 54.4 in the assay listed under Mus musculus [5]; 263.2 in the assay with Mus musculus [6]; 59.9 in the assay listed under Mus musculus [13]; 95.7 in the assay listed under Mus musculus [14]; 294.1 in the assay on Mus musculus [15]; 115.3 in the assay filed under Mus musculus [18]. The Restoration in the assay on Mus musculus [7] is listed as 7.4%; in the assay on Mus musculus [12], 12.5%. Moreover, the Differentiation in the assay on Mus musculus [8] came to 5.2%; in the assay with Mus musculus [10], 6.4%; in the assay on Mus musculus [11], 3.8%; in the assay on Mus musculus [16] it was 7%. This compound also had a Thylpositive cells/spleen in the assay with Mus musculus [9] of 3.2e+06 cells/spleen. For the same compound, in the assay on Mus musculus [17], the Thylpositive cells worked out at 5.5%.
For `CC1CCN(c2ccc(N)cc2C(=O)c2ccccc2Cl)CC1`, the Proliferative response in the assay filed under Mus musculus [19] worked out at 80; with Mus musculus [6], 150; with Mus musculus [15], 165.5; in the assay listed under Mus musculus [20] it was 85.8.
Regarding `Cc1ccc(C(=O)c2cc(N)ccc2N2CCC(C)CC2)c(C)c1`, the Proliferative response with Mus musculus [6] amounted to 279.6; in the assay on Mus musculus [15], 250; in the assay listed under Mus musculus [21], 61.5; in the assay filed under Mus musculus [22], 68.8.
Turning to `COc1ccc(C(=O)c2cc(N)ccc2N2CCC(C)CC2)cc1OC`, the Proliferative response in the assay with Mus musculus [6] is 137.4; in the assay on Mus musculus [15] it was 158.4; in the assay filed under Mus musculus [21], 48.8; in the assay listed under Mus musculus [22], 44.9.
For `CCCCC1CCN(c2ccc(N)cc2C(=O)c2ccc(Cl)cc2)CC1`, the Differentiation in the assay on Mus musculus [23] was determined as 6.4%; in the assay with Mus musculus [24], 5.2%; in the assay on Mus musculus [25], 3.8%; in the assay with Mus musculus [26], 4.2%. The Proliferative response in the assay listed under Mus musculus [5] is reported as 59.1; with Mus musculus [6], 211.8; in the assay listed under Mus musculus [13], 51.3; in the assay filed under Mus musculus [14] it was 78.4; with Mus musculus [15], 289.2; in the assay listed under Mus musculus [18], 81.7. In addition, the values for the Restoration in the assay on Mus musculus [7] and in the assay with Mus musculus [12] were 0.6% and 3.6%, respectively. For the same compound, the Thylpositive cells/spleen in the assay with Mus musculus [9] worked out at 2.05e+06 cells/spleen. In the assay with Mus musculus [17], this compound displayed a Thylpositive cells of 3.5%.
`CC1CCCN(c2ccc(N)cc2C(=O)c2ccc(Cl)cc2)C1` (stereo unspecified): the Differentiation with Mus musculus [27] is 6.7%; with Mus musculus [28], 5%; in the assay on Mus musculus [29], 3.8%; in the assay with Mus musculus [30] it was 5%. Further, the Proliferative response in the assay on Mus musculus [6] was determined as 124.4; with Mus musculus [15] it was 141.6; in the assay listed under Mus musculus [21], 45; in the assay listed under Mus musculus [22], 41.3.
`CC1CCN(c2ccc(N)cc2C(=O)c2ccc(F)cc2)CC1`: the Proliferative response in the assay with Mus musculus [6] worked out at 268.2; with Mus musculus [15], 165.6; in the assay filed under Mus musculus [21] it was 69.9; in the assay filed under Mus musculus [22], 72.2.
